Measured values gathered from unrelated publications.
Each line is one published result; the experiments were not run side by side.
SRC: Proto-oncogene tyrosine-protein kinase Src (SRC, Homo sapiens, UniProt P12931)
SRC T341M: Proto-oncogene tyrosine-protein kinase Src (SRC, Homo sapiens, UniProt P12931, T341M)

The inhibition of `O=C(CSc1nc2nccnc2c(=O)n1CCc1ccccc1)Nc1nccs1` is reported as 7% (SRC; enzyme activity; inhibitor; 10 µM).
With `Cc1ccc(C(=O)NCc2ccsc2)cc1C#Cc1cn(C(C)C)c2ncnc(N)c12` the activity vs control was 79% (SRC T341M; enzyme activity; inhibitor; 1 µM).
`FC(F)(F)Oc1cccc(-c2cnc3ccc(-c4ccncc4)nn23)c1` gave an activity vs control of 45% (SRC; enzyme activity; inhibitor; radiometric; 5 µM).
`C[C@@H]1CN(c2cc(-c3nn(C)c4ccc(OC5(C)CC5)cc34)ncn2)C[C@H](C)O1` has a remaining binding of 100% (SRC; cell-free assay; competition with immobilised ligand; 1 µM).
With `CSc1nc(C)c(-c2ccnc(Nc3ccc(N4CCOCC4)cc3)c2)[nH]1` the inhibition was 12.5% (SRC; enzyme activity; inhibitor; 10 µM).
`O=C1c2ccccc2-c2n[nH]c3cccc1c23` has an activity vs control of 97.6% (SRC; enzyme activity; inhibitor; 0.5 µM).
The inhibition of `C=CC(=O)Nc1cc(Nc2nccc(Nc3cc(Cl)c(F)cc3C(C)(C)O)n2)c(OC)cc1N1CC[C@@H](N(C)C)C1` is reported as 18% (SRC; enzyme activity; inhibitor; 1 µM).
The remaining binding of `CCCOc1ccc([C@@H]2[C@@H](C(=O)O)[C@H](c3ccc4c(c3)OCO4)CN2CC(=O)Nc2c(CC)cccc2CC)cc1` is reported as 100% (SRC; cell-free assay; competition with immobilised ligand; 1 µM).
The inhibition of `COc1cc2nccc(Oc3ccc(NC(=O)c4c5n(n(-c6ccc(F)cc6)c4=O)CCCC5)cc3)c2cc1OC` is reported as 49% (SRC; enzyme activity; inhibitor; 0.1 µM).
With `O=C1Nc2ccc(Cl)cc2C1=Cc1cc(Cl)c(O)c(Cl)c1` the remaining signal was 96.2% (SRC; cell-free assay; 0.5 µM).
`COc1cccc2c(NCc3ccccc3)nc(-n3c(N)nc4ccccc43)nc12` gave an inhibition of -15.5% (SRC; target engagement in cells; inhibitor; chemoproteomics; 20 mM).
The ΔTm of `Cc1ccc(C(=O)Nc2ccc(CN3CCN(C)CC3)c(C(F)(F)F)c2)cc1C#Cc1cnc2cccnn12` is reported as 5.1 °C (SRC; thermal stability; DSF).
`Cn1nc(C(F)(F)F)cc1-c1cnc(N2CCc3cc(S(=O)(=O)Nc4c(F)cc(Cl)cc4F)cc(N4CCCC4=O)c32)nc1` gave a remaining binding of 100% (SRC; cell-free assay; competition with immobilised ligand; 1 µM).
For `Cc1ccc(NC(=O)c2ccc(C)c(C(F)(F)F)c2)cc1C#Cc1nn(C2CCC(O)CC2)c2ncnc(N)c12` (stereo not shown), the remaining signal was 0% (SRC; cell-free assay; 10 µM).
With `CN(C)C1CCN(CC#Cc2nn(C3CCCC3)c3nc(NCc4ccccc4)ncc23)C1` (stereo not shown) the inhibition was 12% (SRC; enzyme activity; inhibitor; FRET; 1 µM).
For `O=C(NCc1ncc(C(F)(F)F)cc1Cl)c1ccc2c(c1)C1(CCS(=O)(=O)CC1)[C@@H](C1CC1)N2S(=O)(=O)c1ccc(F)cc1`, the remaining binding was 98% (SRC; cell-free assay; competition with immobilised ligand; 1 µM).
The inhibition of `CNC(=O)c1cc2c(Oc3ccc(NC(=O)C4(C(=O)Nc5ccc(F)cc5)CC4)cc3)ccnc2cc1OC` is reported as 97% (SRC; enzyme activity; inhibitor; radiometric; 1 µM).
For `COc1ccc(COc2ccc(Cc3cnc(N)nc3N)cc2OC)cc1`, the remaining signal was 97.9% (SRC; cell-free assay; 0.5 µM).
The remaining binding of `CNC(=O)c1ccc(Nc2ncc(C(F)(F)F)c(NCc3nccnc3N(C)S(C)(=O)=O)n2)cc1` is reported as 79% (SRC; cell-free assay; competition with immobilised ligand; 0.1 µM).
`Cc1cc(NC(=O)c2cccc3cc(-c4cccc5[nH]nc(N)c45)ccc23)ccc1F` has an activity vs control of 90% (SRC T341M; enzyme activity; inhibitor; 0.1 µM).
`O=C1CCc2cc(Nc3cc(OC4CCOCC4)c([N+](=O)[O-])cc3Cl)ccc2N1` gave a remaining binding of 100% (SRC; cell-free assay; competition with immobilised ligand; 1 µM).
For `COc1cc2ncnc(Nc3cccc(Cl)c3)c2cc1OC`, the remaining signal was 71.9% (SRC; cell-free assay; 0.5 µM).
With `CCC(=O)N[C@H]1CC[C@@H](C(=O)N(C)c2ccc(-c3nc4ccccc4o3)cc2)C1` the remaining binding was 93% (SRC; cell-free assay; competition with immobilised ligand; 1 µM).
`CC(C)n1cnc2c(Nc3cccc(Cl)c3)nc(NCCO)nc21` has a remaining signal of 68.9% (SRC; cell-free assay; 0.5 µM).
With `Cc1noc([C@H]2C[C@@H](c3ccc(C(F)(F)F)cc3)CN(C(=O)N3CCS(=O)(=O)C3)C2)n1` the remaining binding was 96% (SRC; cell-free assay; competition with immobilised ligand; 1 µM).
`COc1cc2ncnc(Nc3ccc(Oc4ccccc4)cc3C)c2cc1OC` has an inhibition of 90% (SRC; enzyme activity; inhibitor; 1 µM).
`COc1cc2c(Nc3ccc(Br)cc3F)ncnc2cc1OCC1CCN(C)CC1` has a remaining signal of 11% (SRC; cell-free assay; 0.5 µM).
For `Cc1ccc(Nc2nccc(N(C)c3ccc4c(C)n(C)nc4c3)n2)cc1S(N)(=O)=O`, the inhibition was 89% (SRC; enzyme activity; inhibitor; 10 µM).
